Results published in ChEMBL document CHEMBL3392999 (J Med Chem, 2014).
Calls of active or inactive are those of the source. No cut-off for these calls is given here.

Assays:
[1] = Selectivity ratio of IC50 for human HEK293 cells to IC50 for human MCF7 cells; type: ADME, cell-based; settings: HEK293 cells versus MCF7 cells, read-out: Ratio IC50
Procedure, shortened: (§1)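 HT-29, MCF-7 and HEK293 cells were grown in DMEM (1 g/L glucose, 2 mM glutamine, antibiotics, amphotericin, 10% FBS). Serial dilutions of compound in DMSO were added to 5 x 10^3 cells/well for 3 days at 37 °C, 5% CO2. MTT was then added for 4 h, formazan was dissolved in 0.04 N HCl/2-propanol and read at 550 nm, in triplicate. IC50 is the 50% growth inhibition. The ratios are HEK293 IC50 over HT-29 or MCF-7 IC50.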

[2] = tested on: HT-29; test: Cytotoxicity against human HT-29 cells after 3 days by MTT assay; type: functional, cell-based; settings: HT-29, 72 h; procedure, shortened: as §1
[3] = tested on: MCF7; test: Cytotoxicity against human MCF7 cells after 3 days by MTT assay; type: functional, cell-based; settings: MCF7, 72 h; procedure, shortened: as §1
[4] = Selectivity ratio of IC50 for human HEK293 cells to IC50 for human HT29 cells; type: ADME, cell-based; settings: HEK293 cells versus HT29 cells, read-out: Ratio IC50; procedure, shortened: as §1
[5] = tested on: HEK293; test: Cytotoxicity against human HEK293 cells after 3 days by MTT assay; type: cell-based; settings: HEK293, 72 h; procedure, shortened: as §1
[6] = molecular target: T1, Tubulin (Homo sapiens) (UniProt P68371+Q9H4B7+P0DPH7+P68366+Q13509+Q71U36+P04350+Q3ZCM7+P07437+P68363+Q9BQE3+Q6PEY2+Q13885+Q9BVA1+Q9BUF5); test: Inhibition of purified tubulin (unknown origin) assessed as concentration of compound in supernatant solution at 30 uM after 1 hr; type: protein-complex assay
Procedure, shortened: (§2)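 In one set, mixtures stood 1 h at 37 °C and were extracted with dichloromethane. In another, microtubules were allowed to assemble and were ultracentrifuged, and the supernatant and pellet were extracted separately. Ligand in each extract was quantified against a 30 µM tubulin-free reference.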

[7] = molecular target: T1, Tubulin (Homo sapiens); test: Inhibition of purified tubulin (unknown origin) assessed as concentration of compound in pellet solution at 30 uM after 1 hr; type: protein-complex assay; procedure, shortened: as §2
[8] = tested on: A2780; test: Cytotoxicity against human A2780 cells after 24 hrs by MTT assay; type: functional, cell-based; settings: A2780, 24 h
[9] = Resistance factor, ratio of IC50 for human A2780AD cells to IC50 for human A2780 cells; type: functional, A2780 ADR
Procedure, shortened: (§3)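 Ovarian carcinoma A2780 and its P-glycoprotein-overexpressing MDR subline A2780AD were cultured in RPMI 1640 with 10% FCS, glutamine, antibiotics and 0.25 units/mL bovine insulin. Cytotoxicity was measured by a modified MTT assay. IC50 is 50% growth inhibition, averaged over three measurements. The resistance factor is A2780AD IC50 divided by A2780 IC50.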

[10] = molecular target: T1, Tubulin (Homo sapiens); test: Inhibition of purified tubulin (unknown origin) assessed as critical concentration of tubulin required to produce assembly at 25 uM after 30 mins by spectrophotometry; type: protein-complex assay
Procedure, shortened: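 Calf-brain tubulin (20 µM) was incubated 30 min at 37 °C in glycerol assembly buffer (3.4 M glycerol, 10 mM sodium phosphate, 1 mM EGTA, 1 mM GTP, pH 6.5) with ligand at varying concentrations or DMSO vehicle. The critical concentration for assembly was then calculated from the processed samples. Values are averages of replicate measurements.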

[11] = Depolymerization of microtubule cytoskeleton in human A549 cells assessed as DNA forming a ball without microtubules at 5 uM after 24 hrs by hoechst 33342-based fluorescence microscopy; type: cell-based
Procedure, shortened: (§4)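 A549 cells were cultured overnight on 12 mm round coverslips, then incubated 24 h with ligand or DMSO vehicle. Cells were permeabilized with Triton X-100 and fixed with 3.7% formaldehyde. Microtubules were stained with DM1A anti-α-tubulin monoclonal antibody and DNA with Hoechst 33342, then examined by epifluorescence microscopy with a cooled CCD camera.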

[12] = Depolymerization of microtubule cytoskeleton in human A549 cells assessed as DNA forming a ball without microtubules at 10 uM after 24 hrs by hoechst 33342-based fluorescence microscopy; type: cell-based; procedure, shortened: as §4
[13] = molecular target: T1, Tubulin (Homo sapiens); test: Inhibition of purified tubulin (unknown origin) assessed as concentration of compound in dichloromethane solvent at 30 uM after 1 hr; type: protein-complex assay; procedure, shortened: as §2
[14] = Depolymerization of microtubule cytoskeleton in human A549 cells assessed as aberrant mitosis at 10 uM after 24 hrs by hoechst 33342-based fluorescence microscopy; type: cell-based; procedure, shortened: as §4
[15] = tested on: A549; test: Cell cycle arrest at G2/M phase in human A549 cells at 5 to 10 uM after 20 hrs; type: functional
Procedure, shortened: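 A549 cells (RPMI 1640, 10% FCS, glutamine, antibiotics) were exposed to ligand or DMSO vehicle for 20 h. They were then fixed, RNase-treated and stained with propidium iodide. DNA content was measured by flow cytometry, and G2/M accumulation was read at the lowest concentration giving maximal arrest.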

[16] = Depolymerization of microtubule cytoskeleton in human A549 cells at 5 uM after 24 hrs by hoechst 33342-based fluorescence microscopy; type: cell-based; procedure, shortened: as §4
[17] = Depolymerization of microtubule cytoskeleton in human A549 cells assessed as aberrant mitosis at 5 uM after 24 hrs by hoechst 33342-based fluorescence microscopy; type: cell-based; procedure, shortened: as §4
[18] = Cytotoxicity against human A2780AD cells after 24 hrs by MTT assay; type: functional, cell-based; settings: A2780 ADR; procedure, shortened: as §3
[19] = Depolymerization of microtubule cytoskeleton in human A549 cells assessed as DNA forming a ball without microtubules at 50 nM after 24 hrs by hoechst 33342-based fluorescence microscopy; type: cell-based
Procedure, shortened: (§5)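 A549 cells grown overnight on 12 mm round coverslips, then 24 h with compound or DMSO vehicle. Cells permeabilized with Triton X100 and fixed in 3.7% formaldehyde. Microtubules stained with DM1A α-tubulin monoclonal antibody, DNA with Hoechst 33342. Examined by epifluorescence microscopy with cooled CCD imaging; mitotic spindles inspected.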

[20] = Depolymerization of microtubule cytoskeleton in human A549 cells assessed as aberrant mitosis at 50 nM after 24 hrs by hoechst 33342-based fluorescence microscopy; type: cell-based; procedure, shortened: as §5
[21] = tested on: A549; test: Cell cycle arrest at G2/M phase in human A549 cells at 50 nM after 20 hrs; type: functional, cell-based
Procedure, shortened: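 A549 human lung carcinoma cells in RPMI 1640 with 10% FCS, glutamine and antibiotics, exposed for 20 h to compound or DMSO vehicle. Cells were fixed, RNase-treated and stained with propidium iodide. DNA content was measured by flow cytometry to give G2/M fraction.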

[22] = Depolymerization of microtubule cytoskeleton in human A549 cells at 50 nM after 24 hrs by hoechst 33342-based fluorescence microscopy; type: cell-based; procedure, shortened: as §5
[23] = Depolymerization of microtubule cytoskeleton in human A549 cells at 1 uM after 24 hrs by hoechst 33342-based fluorescence microscopy; type: cell-based; procedure, shortened: as §4

SMILES	selectivity ratio [1]	IC50 [2] [nM]	IC50 [3] [nM]	selectivity ratio [4]	IC50 [5] [nM]	Activity [10] [µM]	IC50 [18] [nM]	further results
COc1cc2c(c(OC)c1OC)-c1ccc(OC)c(=O)cc1[C@@H](NC(=O)CCCCCCCCCCCCCCC(=O)OCCCCC[C@H]1CC=CC(=O)O1)CC2	1	30000	500	< 0.1	500			
COc1cc2c(c(OC)c1OC)-c1ccc(OC)c(=O)cc1[C@@H](NC(=O)CCCCCCCCCCC(=O)OCCCCC[C@@H]1CC=CC(=O)O1)CC2	4.2	18000	330	< 0.1	1400	6.3	26500	Activity [6]: 2 µM; Activity [7]: 5.7 µM; IC50 [8]: 240 nM; Ratio IC50 [9]: 110; Activity [11]: Active; Activity [12]: Active; Activity [13]: 6.9 µM; Activity [14]: Active; Activity [15]: >80%; Activity [16]: Active; Activity [17]: Active
COc1cc2c(c(OC)c1OC)-c1ccc(OC)c(=O)cc1[C@@H](NC(=O)CCCCCCCCCCCCCCC(=O)OCCCCC[C@@H]1CC=CC(=O)O1)CC2	0.7	8000	600	< 0.1	440			
COc1cc2c(c(OC)c1OC)-c1ccc(OC)c(=O)cc1[C@@H](NC(=O)CCCCCCC(=O)OCCCCC[C@H]1CC=CC(=O)O1)CC2	< 0.1	40000	12000	< 0.1	700			
COc1cc2c(c(OC)c1OC)-c1ccc(OC)c(=O)cc1[C@@H](NC(=O)CCCCCCCCCCC(=O)OCCCCC[C@H]1CC=CC(=O)O1)CC2	80	40000	300	0.6	24000			
COc1cc2c(c(OC)c1OC)-c1ccc(OC)c(=O)cc1[C@@H](NC(=O)CCCC(=O)OCCCCC[C@H]1CC=CC(=O)O1)CC2	< 0.1	65000	19000	< 0.1	400			
COc1cc2c(c(OC)c1OC)-c1ccc(OC)c(=O)cc1[C@@H](NC(=O)CCCCCCC(=O)OCCCCC[C@@H]1CC=CC(=O)O1)CC2	> 100	20000	290	1.6	33000			
COc1cc2c(c(OC)c1OC)-c1ccc(OC)c(=O)cc1[C@@H](NC(C)=O)CC2 [COLCHICINE]		50			5		306	Activity [19]: Active; Activity [20]: Active; Activity [21]: Active; Activity [22]: Active
COc1cc2c(c(OC)c1OC)-c1ccc(OC)c(=O)cc1[C@@H](NC(=O)CCCC(=O)OCCCCC[C@@H]1CC=CC(=O)O1)CC2	8.7	21000	700	0.3	6000	6.6	59000	Activity [23]: Active; Activity [6]: 18.1 µM; Activity [7]: 5.7 µM; IC50 [8]: 500 nM; Ratio IC50 [9]: 118; Activity [11]: Active; Activity [12]: Active; Activity [13]: 21.7 µM; Activity [14]: Active; Activity [15]: >80%; Activity [17]: Active
CC(=O)O[C@@]12CO[C@@H]1C[C@H](O)[C@@]1(C)C(=O)[C@H](O)C3=C(C)[C@@H](OC(=O)[C@H](O)[C@@H](NC(=O)OC(C)(C)C)c4ccccc4)C[C@@](O)([C@@H](OC(=O)c4ccccc4)[C@H]21)C3(C)C						0.9		
C/C=C/C[C@H](C)[C@@H](OC)[C@@H](C)[C@H](O)C[C@H]1OC(=O)C=C[C@H]1CC [PIRONETIN]	2.8			2.6		> 15	25	IC50 [8]: 8 nM; Ratio IC50 [9]: 3
